Experiment [1] concerns Mycobacterium tuberculosis. The experiment is described as follows: Antibacterial activity against Mycobacterium tuberculosis H37Ra by 7H9 broth dilution method. In kind it is functional.
Experiment [2] has as its system Mycobacterium tuberculosis. The experiment is described as follows: Antibacterial activity against Mycobacterium tuberculosis H37Ra by 7H10 agar plate method. It counts as functional.
Experiment [3] concerns Mycobacterium tuberculosis. The experiment is described as follows: Antibacterial activity against Mycobacterium tuberculosis H37Ra by broth microdilution method. In kind it is functional. The essentials: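 Broth microdilution in supplemented 7H9 (complete) medium with twofold drug dilutions. Inoculum 10^6 CFU/ml from cultures grown at 37°C to mid- or late-log phase. Incubated 21 days at 37°C, then turbidity inspected by eye against drug-free controls. MIC is the lowest concentration with no visible growth.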

The subject of experiment [4] is Mycobacterium tuberculosis. The experiment is described as follows: Antibacterial activity against Mycobacterium tuberculosis H37Ra by BACTEC method. It counts as functional.
The test system of experiment [5] is Mycobacterium tuberculosis. The experiment is described as follows: Antibacterial activity against Mycobacterium tuberculosis H37Ra by BACTEC MGIT 960 method. It counts as functional.
Experiment [6] deals with Mycobacterium tuberculosis. As to the kind of experiment: Antibacterial activity against Mycobacterium tuberculosis H37Ra by 7H11 agar plate method.

Structures are written as SMILES. In brackets after ≈: the same amount, converted by molar mass.

On to `CC[C@@H](CO)NCCN[C@@H](CC)CO` [ETHAMBUTOL], for which the minimum inhibitory concentration (MIC) was found to be 2 µg/mL (≈ 9.79 µM) in experiment [1], 5 µg/mL (≈ 24.5 µM) in experiment [2] and 5 µg/mL (≈ 24.5 µM) in experiment [3].
For the compound `NNC(=O)c1ccncc1` [ISONIAZID], the MIC came to 0.03 µg/mL (≈ 0.219 µM) in experiment [4], 0.25 µg/mL (≈ 1.82 µM) in experiment [1], 0.2 µg/mL (≈ 1.46 µM) in experiment [2] and 0.2 µg/mL (≈ 1.46 µM) in experiment [3].
Regarding `NC(=O)c1cnccn1` [PYRAZINAMIDE], the values for the MIC in experiment [5], in experiment [3] and in experiment [6] were 20 µg/mL (≈ 162 µM), 50 µg/mL (≈ 406 µM) and 50 µg/mL (≈ 406 µM), respectively.
In the case of `CO[C@H]1/C=C/O[C@@]2(C)Oc3c(C)c(O)c4c(O)c(c(/C=N/N5CCN(C)CC5)c(O)c4c3C2=O)NC(=O)/C(C)=C\C=C\[C@H](C)[C@H](O)[C@@H](C)[C@@H](O)[C@@H](C)[C@H](OC(C)=O)[C@@H]1C` [RIFAMPIN], the minimum inhibitory concentration (MIC) worked out at 0.25 µg/mL (≈ 0.304 µM) in experiment [4], 0.125 µg/mL (≈ 0.152 µM) in experiment [1], 0.2 µg/mL (≈ 0.243 µM) in experiment [2] and 0.2 µg/mL (≈ 0.243 µM) in experiment [3].

These data come from ChEMBL document CHEMBL1649253, “New approach for drug susceptibility testing: monitoring the stress response of mycobacteria” (2009).
